Test results as given in ChEMBL document CHEMBL1154951, “Discovery of potent and bioavailable GSK-3beta inhibitors” (Bioorg Med Chem Lett, 2010).
Converted amounts (≈) assume the structure as drawn. One block for each compound: values may come before it. The source made the active and inactive calls. The calls are words filed in the database; no cut-off is given here.

Columns and labels:
[1] = molecular target: Glycogen synthase kinase-3 beta (Homo sapiens, UniProt P49841); assay: Inhibition of human recombinant GSK3-beta assessed as [gamma33]ATP transfer to biotinylated CREB-peptide substrate after 1 hr by scintillation counting
Chain of Glycogen synthase kinase-3 beta (P49841 whole entry): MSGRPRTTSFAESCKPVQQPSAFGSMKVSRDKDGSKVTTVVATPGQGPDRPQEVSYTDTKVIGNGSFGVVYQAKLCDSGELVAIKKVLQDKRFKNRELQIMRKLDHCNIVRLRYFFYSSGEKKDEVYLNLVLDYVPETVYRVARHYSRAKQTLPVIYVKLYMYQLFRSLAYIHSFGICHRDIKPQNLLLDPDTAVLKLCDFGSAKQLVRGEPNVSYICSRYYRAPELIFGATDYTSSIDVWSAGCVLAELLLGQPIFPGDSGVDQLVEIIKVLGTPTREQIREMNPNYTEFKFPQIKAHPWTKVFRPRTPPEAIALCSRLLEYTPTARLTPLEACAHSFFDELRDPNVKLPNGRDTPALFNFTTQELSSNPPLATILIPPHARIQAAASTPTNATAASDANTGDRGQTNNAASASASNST

[2] = molecular target: Protein kinase C alpha type (Homo sapiens, UniProt P17252); assay: Inhibition of PKCalpha
Mus musculus [3] = assay: Cmax in mouse at 10 mg/kg, ip; format: ADME, organism-based; parameters: dose 10 mg/kg, route intraperitoneal; details: in vivo, BLD = below limit of detection
[4] = Aqueous solubility at pH 6.6; format: physicochemical
Mus musculus [5] = assay: AUC in mouse at 10 mg/kg, ip; format: ADME, organism-based, Plasma; parameters: dose 10 mg/kg, route intraperitoneal; details: in vivo, BLD = below limit of detection
[6] = molecular target: Mitogen-activated protein kinase 7 (Homo sapiens, UniProt Q13164); assay: Inhibition of ERK5
Summary of the method: (§1)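 Affinity measured as a binding constant (Kd) in a quantitative competition binding assay, not as a catalytic activity read-out. An 11-point concentration curve was run for each kinase. Kd values are given in µM. Each value is also expressed as a ratio over the Kd for GSK3b.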

[7] = molecular target: Dual specificity protein kinase TTK (Homo sapiens, UniProt P33981); assay: Inhibition of TTK; summary of the method: as §1
[8] = molecular target: Cyclin-dependent kinase 5 (Homo sapiens, UniProt Q00535); assay: Inhibition of CDK5; summary of the method: as §1
[9] = molecular target: Interferon-induced, double-stranded RNA-activated protein kinase (Homo sapiens, UniProt P19525); assay: Inhibition of PRKR
Summary of the method: (§2)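 Competition binding assay giving binding constant (Kd) from an 11-point quantitative affinity curve against each kinase in a selectivity panel; values reported in µM and as ratio over GSK3b.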

Aurora kinase C = Aurora kinase C (Homo sapiens, UniProt Q9UQB9); assay: Inhibition of AURKC; summary of the method: as §1
[10] = molecular target: Serine/threonine-protein kinase PLK1 (Homo sapiens, UniProt P53350); assay: Inhibition of PLK1; summary of the method: as §1
Chain of Serine/threonine-protein kinase PLK1 (P53350 whole entry): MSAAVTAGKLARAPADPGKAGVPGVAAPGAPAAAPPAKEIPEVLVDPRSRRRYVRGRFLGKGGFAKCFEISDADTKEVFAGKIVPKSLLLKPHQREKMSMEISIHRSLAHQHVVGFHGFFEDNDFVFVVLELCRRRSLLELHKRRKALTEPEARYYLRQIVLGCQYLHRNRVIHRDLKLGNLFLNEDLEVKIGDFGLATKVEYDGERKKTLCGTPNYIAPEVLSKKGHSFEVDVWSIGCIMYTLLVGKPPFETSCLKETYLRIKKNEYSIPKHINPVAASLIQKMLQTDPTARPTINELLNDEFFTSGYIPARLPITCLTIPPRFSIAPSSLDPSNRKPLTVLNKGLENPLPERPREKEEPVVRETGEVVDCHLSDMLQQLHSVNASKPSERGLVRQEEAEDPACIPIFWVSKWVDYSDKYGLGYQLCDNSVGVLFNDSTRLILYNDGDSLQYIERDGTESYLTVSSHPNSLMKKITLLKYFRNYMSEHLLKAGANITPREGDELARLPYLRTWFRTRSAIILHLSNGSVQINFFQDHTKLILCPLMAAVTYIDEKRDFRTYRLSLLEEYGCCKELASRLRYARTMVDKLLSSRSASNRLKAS

Aurora kinase A = Aurora kinase A (Homo sapiens, UniProt O14965); assay: Inhibition of AURKA; summary of the method: as §2
[11] = molecular target: Mitogen-activated protein kinase 6 (Homo sapiens, UniProt Q16659); assay: Inhibition of ERK3; summary of the method: as §1
Chain of Mitogen-activated protein kinase 6 (Q16659 whole entry): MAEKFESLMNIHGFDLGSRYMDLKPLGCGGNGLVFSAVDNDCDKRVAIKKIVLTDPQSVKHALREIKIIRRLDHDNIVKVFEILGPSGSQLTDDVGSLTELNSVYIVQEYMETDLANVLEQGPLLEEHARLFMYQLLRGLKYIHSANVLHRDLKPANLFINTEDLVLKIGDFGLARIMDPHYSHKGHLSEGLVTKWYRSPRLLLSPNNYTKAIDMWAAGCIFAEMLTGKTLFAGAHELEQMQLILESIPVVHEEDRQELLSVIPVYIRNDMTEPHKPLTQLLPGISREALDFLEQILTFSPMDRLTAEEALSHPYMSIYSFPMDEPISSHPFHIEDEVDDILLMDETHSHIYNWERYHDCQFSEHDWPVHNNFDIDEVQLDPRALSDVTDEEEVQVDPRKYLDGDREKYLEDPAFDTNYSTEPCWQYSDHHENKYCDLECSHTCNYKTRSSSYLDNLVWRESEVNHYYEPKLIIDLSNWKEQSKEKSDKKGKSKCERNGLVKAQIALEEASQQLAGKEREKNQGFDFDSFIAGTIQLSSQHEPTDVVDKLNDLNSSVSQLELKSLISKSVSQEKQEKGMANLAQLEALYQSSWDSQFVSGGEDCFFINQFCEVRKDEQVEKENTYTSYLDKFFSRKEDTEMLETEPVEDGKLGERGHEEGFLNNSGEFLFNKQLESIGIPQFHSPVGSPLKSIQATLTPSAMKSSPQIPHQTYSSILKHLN

Aurora kinase B = Aurora kinase B (Homo sapiens, UniProt Q96GD4); assay: Inhibition of AURKB; summary of the method: as §1
[12] = molecular target: Serine/threonine-protein kinase PLK3 (Homo sapiens, UniProt Q9H4B4); assay: Inhibition of PLK3; summary of the method: as §1
[13] = molecular target: Cyclin-dependent kinase 19 (Homo sapiens, UniProt Q9BWU1); assay: Inhibition of CDK11; summary of the method: as §1
[14] = molecular target: Mitogen-activated protein kinase 3 (Homo sapiens, UniProt P27361); assay: Inhibition of ERK1; summary of the method: as §1
[15] = molecular target: Mitogen-activated protein kinase 1 (Homo sapiens, UniProt P28482); assay: Inhibition of ERK2; summary of the method: as §1
Chain of Mitogen-activated protein kinase 1 (P28482 whole entry): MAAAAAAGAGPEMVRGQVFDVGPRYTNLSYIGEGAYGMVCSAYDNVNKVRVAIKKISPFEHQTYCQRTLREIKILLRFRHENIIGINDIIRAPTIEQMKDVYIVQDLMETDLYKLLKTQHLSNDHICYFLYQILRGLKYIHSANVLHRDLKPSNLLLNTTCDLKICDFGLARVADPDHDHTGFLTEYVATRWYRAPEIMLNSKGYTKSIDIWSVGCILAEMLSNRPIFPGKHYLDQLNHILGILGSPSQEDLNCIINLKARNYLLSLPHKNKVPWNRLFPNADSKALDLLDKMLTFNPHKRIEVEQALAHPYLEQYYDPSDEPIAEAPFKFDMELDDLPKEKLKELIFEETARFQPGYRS

[16] = molecular target: Mitogen-activated protein kinase 4 (Homo sapiens, UniProt P31152); assay: Inhibition of ERK4; summary of the method: as §1
[17] = molecular target: Cyclin-dependent kinase 8 (Homo sapiens, UniProt P49336); assay: Inhibition of CDK8; summary of the method: as §1
Rattus norvegicus [18] = assay: Antiosteoporosis activity in ovariectomized rat assessed as increase in bone mineral density in L5 vertebra at 30 mg/kg, po QD for 3 weeks by bone densitometer relative to control; format: functional, organism-based; parameters: dose 30 mg/kg
Rattus norvegicus [19] = assay: Antiosteoporosis activity in ovariectomized rat assessed as increase in bone mineral density in whole femur at 30 mg/kg, po QD for 3 weeks by bone densitometer relative to control; format: functional, organism-based; parameters: dose 30 mg/kg
Rattus norvegicus [20] = assay: Antiosteoporosis activity in ovariectomized rat assessed as increase in bone mineral density in proximal tibia at 30 mg/kg, po QD for 3 weeks by bone densitometer relative to control; format: functional, organism-based; parameters: dose 30 mg/kg
Rattus norvegicus [21] = assay: Antiosteoporosis activity in ovariectomized rat assessed as increase in bone mineral density in distal femur at 30 mg/kg, po QD for 3 weeks by bone densitometer relative to control; format: functional, organism-based; parameters: dose 30 mg/kg
[22] = molecular target: Glycogen synthase kinase-3 alpha (Homo sapiens, UniProt P49840); assay: Inhibition of GSK3alpha; summary of the method: as §1
Chain of Glycogen synthase kinase-3 alpha (P49840 whole entry): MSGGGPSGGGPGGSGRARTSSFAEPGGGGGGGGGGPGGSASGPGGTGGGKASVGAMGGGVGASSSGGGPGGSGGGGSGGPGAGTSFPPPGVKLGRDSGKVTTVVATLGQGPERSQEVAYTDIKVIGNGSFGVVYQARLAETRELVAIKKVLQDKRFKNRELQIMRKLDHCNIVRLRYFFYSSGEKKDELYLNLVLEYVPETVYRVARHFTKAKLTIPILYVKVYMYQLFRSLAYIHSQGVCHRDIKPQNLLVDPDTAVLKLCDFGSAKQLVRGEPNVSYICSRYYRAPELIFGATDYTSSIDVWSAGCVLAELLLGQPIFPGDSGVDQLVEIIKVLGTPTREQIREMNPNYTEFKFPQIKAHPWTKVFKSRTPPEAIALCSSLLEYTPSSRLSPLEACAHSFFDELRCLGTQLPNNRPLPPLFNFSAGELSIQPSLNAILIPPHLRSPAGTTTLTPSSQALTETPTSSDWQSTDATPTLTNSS

[23] = molecular target: Dual specificity protein kinase CLK2 (Homo sapiens, UniProt P49760); assay: Inhibition of CLK2; summary of the method: as §1
[24] = molecular target: Dual specificity protein kinase CLK1 (Homo sapiens, UniProt P49759); assay: Inhibition of CLK1; summary of the method: as §1
[25] = molecular target: Mitogen-activated protein kinase 15 (Homo sapiens, UniProt Q8TD08); assay: Inhibition of ERK8; summary of the method: as §1
Chain of Mitogen-activated protein kinase 15 (Q8TD08 whole entry): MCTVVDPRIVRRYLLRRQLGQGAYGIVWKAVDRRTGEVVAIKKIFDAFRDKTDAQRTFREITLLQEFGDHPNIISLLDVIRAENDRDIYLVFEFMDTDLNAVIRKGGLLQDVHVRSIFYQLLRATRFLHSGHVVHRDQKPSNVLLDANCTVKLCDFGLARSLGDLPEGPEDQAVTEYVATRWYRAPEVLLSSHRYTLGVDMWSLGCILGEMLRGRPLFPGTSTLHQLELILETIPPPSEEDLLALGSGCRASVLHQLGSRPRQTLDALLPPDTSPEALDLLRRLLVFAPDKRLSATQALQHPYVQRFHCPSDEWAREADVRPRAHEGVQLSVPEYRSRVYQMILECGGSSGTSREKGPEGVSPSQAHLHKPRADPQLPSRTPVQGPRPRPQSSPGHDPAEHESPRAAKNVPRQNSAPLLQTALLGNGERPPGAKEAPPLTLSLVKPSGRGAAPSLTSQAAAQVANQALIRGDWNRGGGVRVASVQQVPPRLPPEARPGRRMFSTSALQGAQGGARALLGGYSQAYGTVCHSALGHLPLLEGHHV

[26] = molecular target: Cyclin-dependent kinase 7 (Homo sapiens, UniProt P50613); assay: Inhibition of CDK7; summary of the method: as §1
[27] = molecular target: Cyclin-dependent kinase 17 (Homo sapiens, UniProt Q00537); assay: Inhibition of PCTK2; summary of the method: as §1
[28] = molecular target: Cyclin-dependent kinase 3 (Homo sapiens, UniProt Q00526); assay: Inhibition of CDK3; summary of the method: as §2
[29] = molecular target: Dual specificity tyrosine-phosphorylation-regulated kinase 1B (Homo sapiens, UniProt Q9Y463); assay: Inhibition of DYRK1B; summary of the method: as §2
Chain of Dual specificity tyrosine-phosphorylation-regulated kinase 1B (Q9Y463 whole entry): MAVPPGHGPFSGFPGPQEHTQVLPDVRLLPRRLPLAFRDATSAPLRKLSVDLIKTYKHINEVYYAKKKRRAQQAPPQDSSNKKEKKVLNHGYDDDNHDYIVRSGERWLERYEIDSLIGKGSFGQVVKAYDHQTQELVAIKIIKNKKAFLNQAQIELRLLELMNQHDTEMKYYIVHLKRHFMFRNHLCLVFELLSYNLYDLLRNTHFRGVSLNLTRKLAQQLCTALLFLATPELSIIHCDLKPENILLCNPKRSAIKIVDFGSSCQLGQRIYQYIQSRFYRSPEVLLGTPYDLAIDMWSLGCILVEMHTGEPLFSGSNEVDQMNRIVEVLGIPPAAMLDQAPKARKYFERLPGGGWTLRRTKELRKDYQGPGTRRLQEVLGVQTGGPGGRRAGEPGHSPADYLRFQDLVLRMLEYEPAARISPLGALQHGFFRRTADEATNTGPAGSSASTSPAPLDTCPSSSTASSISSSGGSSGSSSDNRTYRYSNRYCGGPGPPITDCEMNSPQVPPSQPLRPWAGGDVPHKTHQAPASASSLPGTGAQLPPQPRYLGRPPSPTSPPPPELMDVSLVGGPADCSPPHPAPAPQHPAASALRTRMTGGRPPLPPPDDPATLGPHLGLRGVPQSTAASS

[30] = molecular target: Dual specificity protein kinase CLK4 (Homo sapiens, UniProt Q9HAZ1); assay: Inhibition of CLK4; summary of the method: as §1
[31] = molecular target: Cyclin-dependent kinase 18 (Homo sapiens, UniProt Q07002); assay: Inhibition of PCTK3; summary of the method: as §1
Chain of Cyclin-dependent kinase 18 (Q07002 whole entry): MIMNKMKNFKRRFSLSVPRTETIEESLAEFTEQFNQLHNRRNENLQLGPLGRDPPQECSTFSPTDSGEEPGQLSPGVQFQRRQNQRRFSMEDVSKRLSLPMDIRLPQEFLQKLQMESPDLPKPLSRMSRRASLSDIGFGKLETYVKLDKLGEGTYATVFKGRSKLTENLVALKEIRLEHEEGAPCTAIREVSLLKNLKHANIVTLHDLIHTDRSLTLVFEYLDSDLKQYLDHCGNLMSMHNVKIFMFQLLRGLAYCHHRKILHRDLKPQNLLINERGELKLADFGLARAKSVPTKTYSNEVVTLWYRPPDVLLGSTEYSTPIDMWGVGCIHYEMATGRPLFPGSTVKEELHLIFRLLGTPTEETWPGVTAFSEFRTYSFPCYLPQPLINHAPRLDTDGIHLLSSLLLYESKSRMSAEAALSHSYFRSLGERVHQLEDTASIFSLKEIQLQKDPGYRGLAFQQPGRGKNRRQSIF

[32] = molecular target: Cyclin-dependent kinase 2 (Homo sapiens, UniProt P24941); assay: Inhibition of CDK2; summary of the method: as §1
[33] = molecular target: Serine/threonine-protein kinase 16 (Homo sapiens, UniProt O75716); assay: Inhibition of STK16; summary of the method: as §1
[34] = molecular target: Dual specificity protein kinase CLK3 (Homo sapiens, UniProt P49761); assay: Inhibition of CLK3; summary of the method: as §1
[35] = molecular target: Serine/threonine-protein kinase PLK4 (Homo sapiens, UniProt O00444); assay: Inhibition of PLK4; summary of the method: as §1
[36] = molecular target: Cyclin-dependent kinase 9 (Homo sapiens, UniProt P50750); assay: Inhibition of CDK9; summary of the method: as §2
Rattus norvegicus [37] = assay: AUC in rat at 25 mg/kg, po; details: plasma
Rattus norvegicus [38] = assay: Cmax in rat at 25 mg/kg, po; details: in vivo

- IC50 [1]: 0.56 nM
SMILES: Nc1nc(NCCNc2ncc(-c3ncc[nH]3)c(-c3ccc(Cl)cc3Cl)n2)ccc1[N+](=O)[O-]

- IC50 [1]: 8200 nM
SMILES: Cn1cc(C2=C(N3CCOCC3)C(=O)NC2=O)c2ccccc21

- IC50 [1]: 220 nM
SMILES: COc1cccc(C2=C(c3c(C)n(C)c4ccccc34)C(=O)NC2=O)c1

- IC50 [1]: 35 nM
- IC50 [2]: 2900 nM
SMILES: COc1cccc(C2=C(c3cn(C)c4cc(C)ccc34)C(=O)NC2=O)c1

- IC50 [1]: 2800 nM
SMILES: Cn1cc(C2=C(Oc3ccccc3)C(=O)NC2=O)c2ccccc21

- IC50 [1]: 3100 nM
SMILES: Cn1cc(C2=C(N(C(=O)OC(C)(C)C)c3ccccc3)C(=O)NC2=O)c2ccccc21

- IC50 [1]: 1300 nM
SMILES: COc1cccc(C2=C(c3cn(C)c4cccc(OC)c34)C(=O)NC2=O)c1

- IC50 [1]: 31 nM
- IC50 [2]: 4200 nM
SMILES: COc1cccc(C2=C(c3cn(C)c4cc(F)ccc34)C(=O)NC2=O)c1

- IC50 [1]: 6.4 nM
- IC50 [2]: 1400 nM
SMILES: COc1cccc(C2=C(c3cn(C)c4ccc(Cl)cc34)C(=O)NC2=O)c1

- IC50 [1]: 1 nM
- IC50 [2]: 740 nM
SMILES: Cn1cc(C2=C(c3cccc(NCCCO)c3)C(=O)NC2=O)c2ccccc21

- IC50 [1]: 730 nM
SMILES: Cn1cc(C2=C(c3ccc(-c4ccccc4)cc3)C(=O)NC2=O)c2ccccc21

- IC50 [1]: 2000 nM
SMILES: Cn1cc(C2=C(Sc3ccccc3)C(=O)NC2=O)c2ccccc21

- IC50 [1]: 350 nM
SMILES: Cn1cc(C2=C(Nc3ccccc3)C(=O)NC2=O)c2ccccc21

- IC50 [1]: 6.6 nM
- IC50 [2]: 6600 nM
SMILES: COc1ccc(C2=C(c3cn(C)c4ccccc34)C(=O)NC2=O)cc1OC

- IC50 [1]: 22 nM
- IC50 [2]: 380 nM
SMILES: COc1ccc(OC)c(C2=C(c3cn(C)c4ccccc34)C(=O)NC2=O)c1

- IC50 [1]: 42 nM
- IC50 [2]: > 30000 nM
SMILES: Cn1cc(C2=C(c3cccnc3)C(=O)NC2=O)c2ccccc21

- IC50 [1]: 7 nM
SMILES: CN(C)c1nc2ccc1CCCN1C=C(C3=C(C(=O)NC3=O)c3cn(c4ccccc34)CCC2)N2C=CC=CC12 (stereo not drawn)

- IC50 [1]: 2.4 nM
- IC50 [2]: 5500 nM
SMILES: COc1ccc(C2=C(c3cn(C)c4ccccc34)C(=O)NC2=O)c(OC)c1

- IC50 [1]: 10 nM
- IC50 [2]: 1050 nM
SMILES: Cn1cc(C2=C(c3c4n(c5ccccc35)CCN(C(N)=S)C4)C(=O)NC2=O)c2ccccc21

- IC50 [1]: 90 nM
- IC50 [2]: 6000 nM
- Cmax (Mus musculus [3]): BLD
- solubility [4]: < 0.5 µg/mL
- AUC (Mus musculus [5]): BLD
SMILES: COc1cccc(C2=C(c3cn(C)c4ccccc34)C(=O)NC2=O)c1

- IC50 [1]: 3.6 nM
- IC50 [2]: 760 nM
SMILES: Cn1cc(C2=C(c3ccccc3Cl)C(=O)NC2=O)c2ccccc21

- IC50 [1]: 22 nM
- IC50 [2]: 8900 nM
SMILES: Cn1cc(C2=C(c3cccs3)C(=O)NC2=O)c2ccccc21

- IC50 [1]: 1.8 nM
- IC50 [2]: 1900 nM
SMILES: Cn1cc(C2=C(c3cccc(N)c3)C(=O)NC2=O)c2ccccc21

- IC50 [1]: 1.8 nM
- IC50 [2]: 2200 nM
- solubility [4]: 2.8 µg/mL (≈ 6.82 µM)
SMILES: Cn1cc(C2=C(c3cccc(OCC(O)CO)c3)C(=O)NC2=O)c2cc(F)ccc21 (racemic)

- Kd [6]: 5600 nM
- Kd [7]: 6700 nM
- Kd [8]: 6800 nM
- Kd [9]: 14000 nM
- Kd (Aurora kinase C): 23000 nM
- Kd [10]: 23000 nM
- Kd (Aurora kinase A): 40000 nM
- Kd [11]: 40000 nM
- Kd (Aurora kinase B): 40000 nM
- Kd [12]: 40000 nM
- Kd [13]: 40000 nM
- Kd [14]: 40000 nM
- Kd [15]: 40000 nM
- Kd [16]: 40000 nM
- Kd [17]: 40000 nM
- Kd [22]: 1.5 nM
- Kd [23]: 10 nM
- IC50 [2]: 400 nM
- solubility [4]: 104 µg/mL (≈ 254 µM)
- Kd [24]: 16 nM
- Kd [26]: 41 nM
- Kd [27]: 69 nM
- Kd [28]: 80 nM
- Kd [29]: 87 nM
- Kd [30]: 110 nM
- Kd [31]: 110 nM
- Kd [32]: 150 nM
- Kd [33]: 230 nM
- Kd [34]: 310 nM
- Kd [35]: 320 nM
- Kd [36]: 410 nM
SMILES: Cn1cc(C2=C(c3cccc(NCC(O)CO)c3)C(=O)NC2=O)c2cc(F)ccc21 (racemic)
- Activity (Rattus norvegicus [18]): Active
- Activity (Rattus norvegicus [19]): Active
- Activity (Rattus norvegicus [20]): Active
- Activity (Rattus norvegicus [21]): Active
- Kd [25]: 32 nM

- IC50 [1]: 0.4 nM
- IC50 [2]: 260 nM
- solubility [4]: 42 µg/mL (≈ 98.6 µM)
- AUC (Rattus norvegicus [37]): 100 ng·h/mL
- Cmax (Rattus norvegicus [38]): 110 ng/mL
SMILES: Cn1cc(C2=C(c3cccc(NCC(O)CO)c3)C(=O)NC2=O)c2cc(Cl)ccc21 (racemic)
